CHOP inh: inhibitors of CHOP promoter induction, primary screen, cell-based, unfolded protein response, luciferase reporter; CHO-K1 CHOP-promoter luciferase, tunicamycin-induced, 15-18 h; inhibition, % at 10 µM; hit rate 3.8% among 220,000; AID 2732, 2010;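 active = compounds that reduced the stress-induced luciferase reporter signal by more than about 70% of percent inhibition, limit read from the data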;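 note: 0% = tunicamycin plus vehicle and 100% = wells without tunicamycin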
Hsp70 activator: Hsp70 transcriptional activators, primary screen, cell-based, HeLa, Hsp70 promoter luciferase, luminescence, 10 µM | AID 1203, 2008 | hit rate 0.04% among 200,000 | activation, % at 10 µM | HeLa Hsp70 promoter luciferase reporter; scaled: vehicle 0, proteasome-inhibitor control 100%;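 active = activation above the mean across all tested compounds plus 3 SD, cutoff set per campaign, cut at about 5.5% in these data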;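 note: 100% = MG132 at 30 µM as the positive control and 0% = DMSO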
S1P3 antagonist: S1P3 receptor antagonists, primary screen, cell-based; Sphingosine 1-phosphate receptor 3 (Homo sapiens), Q99500; CHO S1P3 NFAT-BLA reporter, FRET fluorescence, antagonist mode; inhibition, % at 4.98 µM; hit rate 0.27% among 170,000;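 active = inhibition above the plate cutoff, the mean inhibition of test wells on that plate plus 3 SD, cut at about 28% in these data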;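 note: cells challenged with S1P at its EC80 of 0.8 µM; blue over green emission ratio from cleaved BLA substrate after 4 h stimulation; 0% = S1P-stimulated wells and 100% = unstimulated DMSO-only wells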
Target sequence (Q99500 whole entry, looked up): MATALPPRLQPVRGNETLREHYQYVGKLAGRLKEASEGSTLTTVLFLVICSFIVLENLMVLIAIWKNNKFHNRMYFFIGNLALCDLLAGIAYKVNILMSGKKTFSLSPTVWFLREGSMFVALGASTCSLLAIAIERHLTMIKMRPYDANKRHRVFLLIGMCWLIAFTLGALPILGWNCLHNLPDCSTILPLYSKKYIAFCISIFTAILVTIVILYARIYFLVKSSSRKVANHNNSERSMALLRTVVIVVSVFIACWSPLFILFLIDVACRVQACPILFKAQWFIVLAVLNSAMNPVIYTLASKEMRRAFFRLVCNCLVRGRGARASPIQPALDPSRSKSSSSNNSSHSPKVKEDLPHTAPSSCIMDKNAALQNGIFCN
Mdm2 ligase inh: MDM2-luciferase reporter signal enhancers, primary screen, MDM2 E3 ligase inhibitor project, cell-based, luminescence, 1536-well | AID 1230, 2008 | cell-based MDM2 ubiquitination luciferase reporter, 2 h; 0 = plate control, 100 = twice control, blank-subtracted | signal enhancement, % at 5 µM | E3 ubiquitin-protein ligase Mdm2 (Homo sapiens), Q00987 | hit rate 0.11% among 210,000;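 active = signal enhancement of 30% or more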;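 note: luminescence tracks abundance of the self-degrading MDM2-luciferase fusion protein; higher signal means inhibition of MDM2 E3 ligase activity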
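system = mammalian cells stably expressing self-ubiquitinating, self-degrading MDM2 E3–luciferase fusion | quantity = 2000 cells per well seeded | incubation = 4 h cell settling then 2 h compound exposure, 37 °C | signal = SteadyLite luminescence, 15 min reagent step | benchmarks = plate control and blank wells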
* marks the source's active call; other numbers are inactive results; / = no result given. In the library only some 4% were active in any assay of this set; here they are far more common.

SMILES	CHOP inh	Hsp70 activator	S1P3 antagonist	Mdm2 ligase inh
CCOC(=O)c1cnc2c(C)cccc2c1Nc1cccc(C(=O)O)c1	5	/	-12	-11
CC(=O)Nc1ccc(Nc2cc(C)nc3c(-c4ccc(Cl)cc4)cnn23)cc1	75*	0	-4	-8
CN1CCC(=NNc2ncnc3sc4c(c23)CCCC4)CC1	-14	0	-1	6
CCCC(C)C(=O)Nc1nc(C)c(-c2csc(Nc3ccc(Cl)cc3)n2)s1 (stereo unspecified)	73*	0	/	-4
CC1CCC(NC(=O)c2ccc(/C=C3\Oc4ccccc4N(C)C3=O)cc2)CC1 (stereo unspecified)	91*	0	-11	1
CC(Oc1ccc(NC(=O)c2ccco2)cc1)C(=O)N1c2ccccc2CC1C (stereo unspecified)	-4	0	-9	0
Cc1cc2occ(CC(=O)NCc3cccs3)c2cc1C(C)C	24	0	2	-1
CCOC(=O)c1c(C)n(C)c2cc(-c3cccc(C(F)(F)F)c3)c(O)cc12	23	0	-3	4
CCC(=O)OCc1c(C(F)(F)F)nn(C)c1Sc1ccc(Cl)cc1	79*	0	/	9
Cc1ccc(CNc2nc3ccccc3s2)s1	74*	0	0	-76
C=CCSc1n[nH]c2nc3c(c(=O)n12)C1(CCCC1)Cc1ccccc1-3	71*	0	/	5
O=C(NCCc1ccc(Cl)cc1)C1CCC(CNc2nc(=S)[nH]c3ccccc23)CC1 (stereo unspecified)	87*	0	-17	8
O=C(Nc1nc2ccccc2c(=O)[nH]1)c1ccccc1SCc1ccccc1	17	0	-8	-8
C(=N\N1CCN(C2c3ccccc3-c3ccccc32)CC1)/c1ccncc1	83*	0	/	8
CCNC(=O)c1ccc2c(c1)S(=O)(=O)c1ccccc1C2=O	14	0	85*	-9
COc1cc(C)c(NC(=O)C(=S)NCCc2ccccc2)cc1C	33	0	13	-7
COc1ccccc1-c1nnc(SCC(=O)NCc2c(C)c(Cl)cc(C(C)C)c2O)o1	75*	0	-6	-12
O=c1[nH]c(=O)n(Cc2ccccc2)c2nc(-c3ccco3)cc(C(F)(F)F)c12	71*	0	-10	-9
CCC(C)n1c(SCc2ccc([N+](=O)[O-])cc2)nc2ccsc2c1=O (stereo unspecified)	74*	0	10	-22
CCOC(=O)c1cc2occc2n1CC(=O)N1CCOCC1	35	0	4	-29
Clc1ccc(OCc2nn3c(C4CCCCC4)nnc3s2)c(Cl)c1	87*	0	10	-10
Fc1ccc(CN2CCCCCCC2)cc1	5	0	/	-19
Cc1cc(C2N=C(N)Nc3nc4ccccc4n32)c(C)n1-c1ccccc1Cl (stereo unspecified)	61	0	/	-13
Cc1ccc(N(CC(=O)N/N=C/c2cc(C)n(-c3ccccc3)c2C)S(C)(=O)=O)c(C)c1	73*	0	/	-6
O=C(Nc1ccc(-c2nc3ccccc3o2)c(O)c1)c1cc(-n2cnnc2)ccc1Cl	92*	0	10	-1
SMILES	CHOP inh	Hsp70 activator	S1P3 antagonist	Mdm2 ligase inh
Cc1nnsc1C(=O)N/N=C/c1ccc2ccccc2c1O	75*	0	-13	-9
COc1ccc(OC)c(NC(=O)CSc2nc3ccccc3c3nc4ccccc4n23)c1	78*	0	-4	-17
CCc1ccc2c(c1)C(=O)c1ccccc1C2=O	37	0	-6	-21
Cn1c2c(c(=O)n(C)c1=O)C(C(F)(F)F)(C(F)(F)F)N=C(c1ccc(Cl)cc1)N2	77*	0	/	0
NC(=O)c1sc2nc3c(c(-c4cccs4)c2c1N)CCCC3	76*	0	12	-39
CCC(=O)N1CCN(c2nc(-c3ccccc3)c3c(c2C#N)CCCC3)CC1	73*	0	/	-12
COC(=O)C1=C(C)N=C2SC(C#N)=C(N)N2C1c1ccc(OCc2ccccc2)cc1 (stereo unspecified)	88*	1	/	-7
Cc1cccc(N2CCN(C(=O)c3cc(C)oc3C)CC2C)c1 (stereo unspecified)	14	-1	2	-11
Cc1nc(N/N=C/c2ccccn2)sc1C	86*	-1	-3	-86
